Assay outcomes as filed in PubChem BioAssay.
SF-1 act = activators of human SF-1, primary screen, cell-based, CHO-K1, Gal4-SF-1 LBD, luciferase luminescence. AID 522, 2006. CHO-K1 Gal4-SF-1 LBD luciferase reporter; % increase over DMSO SF-1-specific signal. 65,000 compounds, 1.9% hits. Steroidogenic factor 1 (Homo sapiens), Q13285. activation, % at 10 µM;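 active = activation above the mean activation of all tested compounds plus 3 SD, cut at about 50% in these data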
Target sequence (Q13285 whole entry, looked up, the tested form may be a part): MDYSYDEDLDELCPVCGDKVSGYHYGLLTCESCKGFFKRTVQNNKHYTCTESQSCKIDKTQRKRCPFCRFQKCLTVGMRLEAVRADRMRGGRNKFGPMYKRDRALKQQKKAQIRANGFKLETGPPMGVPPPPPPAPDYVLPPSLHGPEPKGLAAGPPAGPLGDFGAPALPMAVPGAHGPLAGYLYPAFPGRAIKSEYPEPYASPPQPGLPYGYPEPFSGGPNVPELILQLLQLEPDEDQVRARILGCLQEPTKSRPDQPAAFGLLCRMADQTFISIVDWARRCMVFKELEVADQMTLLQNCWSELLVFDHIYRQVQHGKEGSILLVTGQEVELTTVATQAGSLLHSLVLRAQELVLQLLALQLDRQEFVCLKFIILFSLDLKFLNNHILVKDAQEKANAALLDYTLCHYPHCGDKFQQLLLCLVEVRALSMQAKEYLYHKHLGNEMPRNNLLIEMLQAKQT
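Test system: CHO-K1 cells with Gal4–hSF-1 LBD chimera plus Gal4-driven luciferase; Input: 4,000 cells/well; Compound: 10 µM only; Times: 20 h compound treatment, 37 °C; Measured by: steady-glow luciferase luminescence, read after 15 min reagent incubation; Measure: percent activation versus DMSO; Control set: DMSO and mock-transfected background; Replicates: one test per compound.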
Jurkat viability = cytotoxicity toward Jurkat T cells, primary screen, cytotoxicity control, cell-based, Jurkat E6.1, 60K MLSMR library. AID 463, 2006. Jurkat E6.1 viability, ATP luminescence, 48 h. 56,000 compounds, 1.2% hits. inhibition, % at 4 µM;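 active = inhibition above the mean inhibition of all tested compounds plus 3 SD, cut at about 28% in these data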
RORA act = activators of orphan receptor RORA, primary screen, cell-based, luminescence; CHO-K1 Gal4-RORA LBD luciferase reporter; percent increase over mock-subtracted basal signal; activation, % at 10 µM; 65,000 compounds, 1.5% hits; Nuclear receptor ROR-alpha (Homo sapiens), P35398;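 active = activation above the mean of all tested compounds plus 3 SD, cut at about 49% in these data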;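 note: 0% = DMSO-treated RORA cells and 100% = added signal equal to DMSO minus mock-transfected cells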
MT1-MMP txn act = MT1-MMP promoter reporter activation – cell-based, luciferase luminescence, primary screen | 86,000 compounds, 0.16% hits | activation factor at 10 µM | HT1080 MT1-MMP promoter luciferase reporter, overnight; active compounds read high | AID 750, 2007;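 active = activation factor of at least 2 for MT1-MMP transcription at 10 µM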
HEK293 NFkB inh = inhibitors of PMA/ionomycin-induced NF-kB reporter, primary screen, antigen receptor NF-kB inhibitor project, cell-based, HEK-293 luciferase reporter, luminescence; HEK-293 NF-kB luciferase reporter; 62,000 compounds, 0.21% hits; inhibition, % at 3 µM; AID 465, 2006;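 active = inhibition above the mean of all tested compounds plus 3 SD, cut at about 40% in these data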;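 note: 0% = stimulated DMSO wells and 100% = 10 µM reference inhibitor 5653914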
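Material: HEK-293 cells with stable firefly luciferase reporter driven by four HIV NF-kB elements / Also added: PMA plus ionomycin mix as NF-kB-activating stimulus / Compound dosing: 3 µM once, 0.30% DMSO / Times: 1 h pretreatment, 16 h stimulation, 37 °C / Signal: luminescence / Evaluation: per-plate % inhibition versus controls / Benchmarks: DMSO and 10 µM reference inhibitor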
Active calls of the source: *; nt = no result given. A selection: hits, their analogues and other compounds. The true share with any hit is near 2.9%.

SMILES	SF-1 act	Jurkat viability	RORA act	MT1-MMP txn act	HEK293 NFkB inh
COC(=O)c1c(NC(=O)c2ccoc2C)sc2c1CCC2	-10.8	5.4	-3.5	1.2	6.4
N#CC1=C(N)Oc2cc(N)ccc2C1C1CCCCC1 (stereo not drawn)	21.9	84.0*	8.5	1.1	19.1
Cc1cc(C)n(CC(O)COc2ccc(OCC(O)Cn3nc(C)cc3C)cc2)n1 (stereo not drawn)	nt	nt	nt	1.2	nt
CCCCn1c(-c2nonc2N)nc2ccccc21	nt	nt	nt	1.2	nt
CN(C)c1nc(N)nc(-c2nc3ccccc3s2)n1	54.4*	-2.9	11.1	1.8	-57.1
CC(C)C[C@H](NC(=O)OC(C)(C)C)C(=O)N1CCC(C(=O)N[C@@H](Cc2ccccc2)C(=O)O)CC1	-5.6	nt	13.7	0.9	9.1
COc1ccc(C(=O)NCCn2ccc3ccccc32)cc1	58.2*	4.6	56.9*	1.1	-23.4
Cn1c(=O)c(-c2cc(Br)ccc2N)nc2ccccc21	nt	nt	nt	1.9	nt
COc1ccc(C)cc1Nc1cc(C)nc2nc(C)nn12	17.3	35.5*	30.2	1.1	-3.1
O=C(Nc1ccc(-c2noc(CCc3ccccc3)n2)cc1)c1ccco1	22.7	7.5	72.3*	1.3	-8.4
Cc1ccc(C2CC(c3cccs3)=NN2C(=O)c2ccc(Br)o2)cc1 (stereo not drawn)	nt	nt	nt	1.2	nt
Cn1cccc1CNC(=O)Nc1ccc(Cl)c(Cl)c1	66.4*	11.5	59.6*	1.7	-1.6
O=C(c1cc(-c2ccc(Cl)c(Cl)c2)on1)N1CCCCC1	43.0	7.4	92.4*	1.5	-52.8
CCN1CCN(c2nc(C)c3c(n2)CCCC3=O)CC1	nt	nt	nt	1.1	nt
O=C(NCCn1ccc2ccccc21)c1ccc2c(c1)OCO2	71.8*	-2.2	76.0*	1.4	-40.1
COC(=O)C1=C(C)Nc2ncnn2C1c1ccc(OCc2ccccc2)cc1 (stereo not drawn)	9.5	0.4	2.8	1.2	6.6
COCCN(CCOC)S(=O)(=O)c1ccc(C(=O)Nc2nnc(C)o2)cc1	0.0	9.1	-19.7	1.1	28.5
O=C(NCCCn1ccnc1)c1cc(-c2ccc3c(c2)OCO3)on1	33.9	3.0	20.7	1.4	-0.5
CN(C)/C=C1\C(=O)c2ccc(N(C)C)nc2CC1c1ccccc1 (stereo not drawn)	-6.4	-0.5	7.0	0.9	11.6
O=C(/C=C\Nc1ccc2c(c1)OCO2)c1ccccn1	-83.1	-0.8	-84.8	nt	48.0*
Cc1ccc(-c2nc(C#N)c(NCc3ccco3)o2)cc1	5.8	8.4	88.7*	1.4	0.6
CSc1nnc(-c2cccc(C)c2)n1N	nt	nt	nt	1.2	nt
COc1cccc(C(=O)Nc2ccc(N(C)C)cc2)c1OC	50.3*	1.1	42.6	nt	-24.4
O=C(Nc1cccc2cccnc12)c1cccnc1	7.1	-3.6	15.7	1.2	8.5
COc1ccccc1NC(=O)CN1C(=O)NC(CC(C)C)C1=O (stereo not drawn)	-0.2	-2.8	1.1	1.2	18.0
SMILES	SF-1 act	Jurkat viability	RORA act	MT1-MMP txn act	HEK293 NFkB inh
CCCc1nnc(NC(=O)c2cccc(OC)c2)s1	37.1	-1.3	57.2*	1	-30.4
O=C(NCCc1cn2ccsc2n1)C1CCCCC1	0.7	4.0	-8.9	1.1	4.8
Cc1ccc(CCP(=O)(O)CN2CCCCC2)cn1	11.8	-2.5	-14.2	1	6.6
COc1ccccc1NC(=O)N(Cc1ccco1)Cc1cc2cc(C)cc(C)c2[nH]c1=O	29.2	13.7	18.0	1.2	22.8
COc1ccc(CN2CCN(c3ccccn3)CC2)cc1OCc1ccccc1	2.7	8.6	-2.0	1	12.9
Cc1csc2nc(CSc3ccc(Cl)cc3)cn12	31.6	-4.6	-6.5	0.9	-26.0
CCOC(=O)c1ccc(NS(=O)(=O)N2CCCCCC2)cc1	24.0	-3.8	49.4*	1.3	4.7
Cc1ccc(C(=O)N2CCN(c3cccc(Cl)c3)CC2)cc1C	18.4	37.8*	7.9	1.2	12.2
COc1nc2c(C)cccc2cc1-c1noc(-c2ccncc2)n1	0.0	3.9	-0.6	1.2	0.5
COc1ccc(OC)c(N(CC(N)=O)S(=O)(=O)c2ccc(OC)c(OC)c2)c1	nt	nt	nt	1	nt
Clc1ccc(C2=Nn3c(nnc3-c3n[nH]c4c3CCC4)SC2)cc1	-8.9	91.9*	-17.3	1.2	38.4
O=C(Nc1sc2c(c1C(=O)O)CCCCC2)c1ccco1	57.4*	2.4	62.5*	0.9	-53.6
CCn1c2ccccc2c2cc(Nc3cc(C)nc4ncnn34)ccc21	-70.3	98.9*	-41.2	nt	46.6*
COC(=O)[C@@]1(Cc2ccc(F)cc2)[C@H]2c3cc(C(=O)N4CCCC4)n(CCc4c[nH]c5ccc(OC)cc45)c3C[C@H]2CN1C(=O)c1ccccc1	nt	nt	nt	1.1	nt
CC1(C(=O)NCc2ccccn2)C=CCN1C(=O)c1ccccc1 (stereo not drawn)	nt	nt	nt	1.2	nt
O=S(=O)(CCSc1nc2ccccc2o1)c1nc2ccccc2s1	-10.0	63.9*	-32.7	1	19.5
Cc1ccc(C(=O)N2CCN(c3ccccc3)CC2)cc1C	10.9	3.9	20.9	1.2	7.0
O=C(Nc1ccc2c(c1)OCCO2)c1cnc2n(c1=O)CCS2	91.0*	-3.9	88.1*	1.4	-36.3
c1ccn2cc(CSc3nnc4ccccn34)nc2c1	57.6*	0.8	56.8*	1.6	-17.4
CN(C)c1ccccc1C(=O)c1ccccc1N(C)C	78.1*	88.2*	78.9*	1.6	11.9
Clc1ccc(OCc2nc(-c3ccncc3)no2)c(Br)c1	43.9	10.3	58.9*	1.1	-53.7
O=C(CSc1ncnc2ccccc12)N1CCCC1	18.3	-7.1	54.7*	1.4	1.7
CC1=C(C(=O)OCc2ccccc2)C(c2cccc3ccccc23)NC(=O)N1CCCC(=O)O (stereo not drawn)	nt	nt	nt	1.1	nt
CCCN(CCC)c1nc(NC2CCN(C(=O)OCC)CC2)nc(OC)n1	-23.3	3.3	-6.9	1.1	6.3
Cc1ccc(C)c(N2CCN(C(=O)c3ccc(CS(=O)(=O)c4ccccc4C)o3)CC2)c1	-3.3	39.8*	2.0	1	29.0
Cn1c(N2CCC(C(N)=O)CC2)nc2c1c(=O)n(Cc1ccc(Br)cc1)c(=O)n2C	-4.7	-0.3	-1.6	1.1	4.1
